Screening results as filed in PubChem.
Compounds with a hit are over-represented: about 3.7% of the library has one in this group of screens.
KCNQ1 inh: human KCNQ1 channel inhibition; CHO-K1 KCNQ1, FluxOR thallium flux fluorescence; hits give high values; 310,000 compounds, 1.3% hits; P51787; B-score at 10 µM;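 active means compounds whose thallium flux B-score, printed positive for inhibition, exceeds three library SD while starting fluorescence stays within three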;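 further: channel opened by potassium depolarization with thallium stimulus after 20 min compound exposure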
hERG protect: compounds protecting human hERG from proarrhythmic drug block; CHO-hERG, FluxOR thallium flux, dofetilide IC70 present; activation (rescue from dofetilide block), less the hit threshold, % at 10 µM; 310,000 compounds, 0.51% hits; AID 1511;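 active means activation above the mean of controls blocked by dofetilide plus 5 SD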;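 further: thallium influx through hERG after potassium depolarization seen as dye fluorescence rise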
Kir21 inh: Kir2.1 (mouse) channel inhibition. P35561. HEK293-Kir2.1, FluxOR thallium flux fluorescence; hits give low values. B-score at 10 µM. 310,000 compounds, 0.85% hits. AID 1672;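 active means fluorescence ratio B-score at or below minus 3 SD of library scores, with starting-brightness B-score within 2 SD, cut at about -4.2 in these data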;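 further: channel flux triggered by added potassium and thallium sulfate stimulus; B-score of peak minus minimum fluorescence over baseline after thallium stimulus; more negative B-score means stronger Kir2.1 block with less thallium influx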
KCNK3 inh: human KCNK3 channel inhibition, primary screen; O14649; CHO-KCNK3 thallium flux, FluxOR fluorescence; hits give low values; B-score at 10 µM; 340,000 compounds, 0.84% hits;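 active means B-score under library mean minus 4 SD, starting fluorescence ratio at most library mean plus 5 SD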;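 further: more negative B-score means stronger inhibition of thallium flux through KCNK3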
Target sequence (O14649 whole entry, looked up): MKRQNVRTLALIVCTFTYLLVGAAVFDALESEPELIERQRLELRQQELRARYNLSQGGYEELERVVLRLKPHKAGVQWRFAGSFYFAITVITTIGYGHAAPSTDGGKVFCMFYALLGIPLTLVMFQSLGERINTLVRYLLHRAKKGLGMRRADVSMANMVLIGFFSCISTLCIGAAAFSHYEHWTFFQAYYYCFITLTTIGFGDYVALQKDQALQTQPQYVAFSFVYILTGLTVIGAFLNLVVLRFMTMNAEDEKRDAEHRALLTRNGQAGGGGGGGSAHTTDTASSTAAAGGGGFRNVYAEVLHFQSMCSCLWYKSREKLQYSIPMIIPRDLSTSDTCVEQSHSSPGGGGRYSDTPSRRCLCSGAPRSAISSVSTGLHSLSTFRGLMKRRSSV
KCNK9 block: inhibitors of human KCNK9 two-pore domain potassium channel. AID 488922. HEK293 KCNK9, FluxOR thallium flux fluorescence; hits give low values. Q9NPC2. 310,000 compounds, 1.2% hits. B-score at 10 µM;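 active means ratio B-score over 3 SD below the library mean, with starting fluorescence within 5 SD of its mean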;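 further: negative B-score means less thallium flux so channel inhibition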
KCNQ1 act: potentiates or activates the human KCNQ1 potassium channel | B-score at 10 µM | P51787 | AID 2648 | CHO-K1 KCNQ1, thallium flux FluxOR fluorescence; hits give high values | 310,000 compounds, 0.35% hits;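 active means fluorescence ratio B-score, a plate-corrected score, at least three library SD, with initial intensity B-score within 5 SD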
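assay system = KCNQ1-transfected CHO-K1 cells | medium = assay buffer with matched DMSO | probe or stimulus = depolarizing K+/Tl+ stimulus, K2SO4 and Tl2SO4 each 12.5 mM in 5x stock | dosing = single dose | incubation = dye 90 min, compound 20 min, room temperature | detection = kinetic FluxOR fluorescence, 10 s baseline plus 110 s post-stimulus | evaluation = ratio B score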
* hit, by the source's call; i = inactive; . = not tested or not shown.

SMILES	KCNQ1 inh	hERG protect	Kir21 inh	KCNK3 inh	KCNK9 block	KCNQ1 act
O=[N+]([O-])c1ccc(N2CCOCC2)cc1SCc1ccco1	i	-2	-1.2	i	i	i
CC(=O)NC(Cc1ccc(F)cc1)C(=O)NC1CCN(c2ncccc2[N+](=O)[O-])CC1 (stereo unspecified)	i	-11	-0.77	i	i	i
COC(=O)C[C@H](NC(=O)Cn1cnc2c(NCc3ccccc3)ncnc21)C(=O)OC	.	.	.	i	.	.
COc1cccc(OCC(O)CN2CCc3ccccc3C2)c1 (stereo unspecified)	i	-4	-0.16	i	i	i
CCOc1cc(CNS(=O)(=O)c2ccc3c(c2)CC(=O)N3C)cc(OCC)c1OCC	i	-7	0.02	i	i	i
CC(=O)N1CCN(c2ccc(NC(=O)c3ccc(F)cc3)cc2)CC1	i	0	0.1	i	i	i
O=C(NC1CCCCC1)C(=S)N1CCOCC1	i	-12	-1.6	i	i	i
COC(=O)/C(=C/c1cn(C)c2ccccc12)[N+](=O)[O-]	i	-16	-5.3*	.	i	i
Cc1ccc(C(=O)Cn2c(N3CCOCC3)nc3c2c(=O)n(C)c(=O)n3C)cc1	i	5.0*	1.7	i	i	i
Cc1cc(O)cc(C)c1NS(=O)(=O)c1ccc2ccccc2c1	i	-16	-6.6*	i	i	i
O=C(Nc1ccc(S(=O)(=O)N2CCCC2)cc1)C1CC(=O)N(CCc2ccc(F)cc2)C1 (stereo unspecified)	.	.	.	i	.	.
CC(C)c1ccc(CNc2ccc([N+](=O)[O-])cn2)cc1	7*	-11	-1.6	i	i	i
COCCNC(=O)c1ccc(NC(=O)C2(c3ccccc3)CCCC2)cc1	i	7.5*	0.17	i	i	i
O=[N+]([O-])c1ccc(N/N=C/C=C/c2ccco2)cc1	i	-6	0.48	i	-7.2*	i
N#C/C(=C/c1ccc(Sc2nc3ccccc3[nH]2)o1)c1cccc(Br)c1	i	-9	0.36	-10*	i	i
COc1ccc(C2CC(c3ccc([N+](=O)[O-])cc3)=NN2C(=O)c2ccccc2)cc1OC (stereo unspecified)	i	-4	0.29	i	-7*	i
Cc1sc(NC(=O)c2ccco2)nc1-c1ccccc1	i	-20	2.3	i	i	i
COCCn1c(=S)[nH]c2sc3c(c2c1=O)CCCC3	i	17*	2.1	i	i	30*
OCC1(Cc2ccc(Cl)cc2)CCN(Cc2ccc(F)c(F)c2)CC1	i	-9	-0.93	i	i	i
COCCn1nnnc1C(c1cccs1)N1CCN(c2cc(C)ccc2C)CC1 (stereo unspecified)	i	-8	-0.96	-9.2*	-8*	i
CC(C)(C)c1cnnn1-c1ccc(NC(=O)c2ccc(Br)o2)cc1	i	-9	-0.69	i	-7.1*	i
COc1ccc2nc(NC(=O)CN3CCOCC3)sc2c1	i	7.3*	-1.2	i	i	i
COc1cc(/C=N/NC(=O)CSc2ccccn2)ccc1OC(C)C	i	-4	0.8	i	i	i
CCOc1cc(N2CCOCC2)c(OCC)cc1NC(=O)CSc1ncccc1C(=O)O	.	.	.	i	.	.
Cc1cc(N/N=C/c2ccc(F)cc2)nc(NCc2ccccc2)n1	i	-21	0.56	i	i	i
SMILES	KCNQ1 inh	hERG protect	Kir21 inh	KCNK3 inh	KCNK9 block	KCNQ1 act
CC(Sc1n[nH]c(-c2ccccc2F)n1)C(=O)Nc1ccc(S(N)(=O)=O)cc1 (stereo unspecified)	.	.	.	i	.	.
CCc1cc(C(=O)c2ccc(OC)cc2)c(NC(=O)CC(C)(C)CC(=O)O)s1	i	-7	0	i	i	i
Cc1oc(-c2ccccc2Cl)nc1CS(=O)CC(=O)NCc1ccccc1Cl (stereo unspecified)	i	-12	-0.01	i	i	i
CC1CCN(C(=S)NC(=O)c2cccc([N+](=O)[O-])c2)CC1	i	13*	2	i	i	9*
O=C(COC(=O)c1ccc[nH]c1=O)Nc1ccc(N2CCCCC2)cc1	.	.	.	i	.	.
COc1ccc(NC(=O)c2cccc(OC(F)F)c2)cc1Cl	i	-8	-0.43	i	i	i
CC(C)CC(=O)NC(=S)Nc1nc(-c2ccccc2)cs1	i	0	0.23	i	i	9*
O=C(COC(=O)C1CC2C=CC1C2)Nc1c(Br)cc([N+](=O)[O-])cc1Br (stereo unspecified)	.	.	.	i	.	.
Cc1ccc(CN2C(=O)c3ccccc3NC2c2cc(Br)ccc2O)cc1 (stereo unspecified)	13*	-13	0.03	i	i	i
CC(C)C(CCNCc1ccccn1)c1ccc(Cl)cc1 (stereo unspecified)	i	-4	-4.4*	i	i	i
COc1ccc(C(=O)NNC(=O)c2ccc3ccccc3n2)cc1	.	.	.	i	.	.
O=C(CSc1nc2cc(Cl)ccc2s1)c1cc2ccccc2o1	i	-2	0.15	i	i	21*
CC(=O)Oc1ccc(-c2cccc(C(=O)OCC(=O)Nc3ccccc3Oc3ccccc3)c2)cc1	i	-14	0.15	i	i	i
CC(C)(C)OC(=O)N1CCC[C@H]1c1nnc(SCC(=O)Nc2ccc(Br)cc2)o1	i	-6	-0.22	i	i	i
COc1ccc(Nc2nc3ccccc3nc2-n2nc(C)cc2C)cc1	i	-8	-0.04	i	-7.2*	i
CCn1cc(Br)c(C(=O)Nc2ccccc2C(=O)OC)n1	i	-10	-0.23	i	-6.6*	i
Cc1ccc(C(C)NC(=S)NC2CCCCC2)cc1C (stereo unspecified)	i	6.2*	-5.3*	i	i	i
O=C(Nc1ccc(OCC(F)(F)C(F)F)c(C(F)(F)F)c1)c1ccccc1O	i	-8	0.99	i	-6.6*	i
COc1cnn(-c2ccccc2)c(=O)c1SCc1ccc(Cl)cc1Cl	i	-7	-0.22	i	i	i
COc1ccc(CN2C(=O)c3ccccc3C2=O)cc1	i	-9	1.6	i	i	i
O=C1CC(c2ccco2)CC(O)=C1C=Nc1cc(Cl)ccc1O (stereo unspecified)	6*	-17	0.88	i	i	i
CN(C)CCCN1c2ccccc2Sc2ccc(C(F)(F)F)cc21	i	-15	-5.1*	i	i	i
CC(=O)Nc1ccc(NC(=S)Nc2ccc(Br)cc2)cc1	6*	-14	-1.6	i	i	i
CC(C)c1ccc(CN(C)C(=O)c2ccc(S(=O)(=O)NCc3ccco3)cc2)cc1	.	.	.	i	.	.
